EC50 and inhibition data for six compounds are collected here from ChEMBL document CHEMBL1255388, “Antimalarial asexual stage-specific and gametocytocidal activities of HIV protease inhibitors” (Antimicrob Agents Chemother, 2010).

What all share (assay type): functional, organism-based
Test [1] concerns Plasmodium falciparum. Briefly: Antimicrobial activity against Plasmodium falciparum harboring […]-tagged Pfs16 protein after 48 hrs. The essentials:
(§1)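 In vitro growth inhibition of P. falciparum asexual cultures. Concentrations giving 10, 50 and 90% inhibition (± SE) were obtained by nonlinear regression curve fitting. Each assay was run in triplicate on at least two separate occasions.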

For test [2], the system named is Plasmodium falciparum. Briefly: Antigametocyte activity against Plasmodium falciparum harboring GFP-tagged Pfs16 protein assessed as reduction in number of gametocytes after 40 hrs by [3H]hypoxanthine incorporation assay.
Test [3] concerns Plasmodium falciparum. Briefly: Antimicrobial activity against chloroquine-sensitive Plasmodium falciparum 3D7 after 48 hrs. As to conditions: 3D7, 48 h. The essentials:
as §1

For test [4], the system named is Plasmodium falciparum. As to the kind of experiment: Antimicrobial activity against chloroquine-sensitive Plasmodium falciparum D10 after 48 hrs. The note with it: D10, 48 h. The method in brief: as §1
In test [5] the test system is Plasmodium falciparum. As to the kind of experiment: Antigametocyte activity against Plasmodium falciparum D10 trophozoites assessed as inhibition of parasite growth at 20 uM after 1 to 8 hrs. The essentials: (§2)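 Synchronized D10 cultures exposed to drug at 0 h (ring), 24 h (trophozoite) or 36 h (schizont) postsynchronization. After exposure, parasites washed, resuspended in drug-free medium and labelled with 0.5 μCi/well [3H]hypoxanthine for 40 h. Uptake compared with vehicle controls. Triplicate wells, repeated on at least two separate occasions.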

Test [6] has as its system Plasmodium falciparum. As to the kind of experiment: Antigametocyte activity against Plasmodium falciparum D10 schizonts assessed as inhibition of parasite growth at 20 uM after 1 to 8 hrs. The method in brief:
as §2

In test [7] the test system is Plasmodium falciparum. As to the kind of experiment: Antigametocyte activity against drug-resistant ring stage Plasmodium falciparum Dd2 assessed as inhibition of parasite growth at 20 uM after 1 to 8 hrs. The essentials:
(§3)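 Synchronized P. falciparum cultures were drug-exposed at 0 (ring), 24 (trophozoite) or 36 h (schizont) post-synchronization. They were then washed, resuspended in drug-free medium and seeded with 0.5 μCi/well [3H]hypoxanthine for 40 h. Incorporation was compared with vehicle controls. Triplicate, on at least two separate occasions.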

Test [8] deals with Plasmodium falciparum. As to the kind of experiment: Antigametocyte activity against ring stage Plasmodium falciparum D10 assessed as inhibition of parasite growth at 20 uM after 1 to 8 hrs. The essentials: as §2
The subject of test [9] is Plasmodium falciparum. Briefly: Antigametocyte activity against drug-resistant Plasmodium falciparum Dd2 schizonts assessed as inhibition of parasite growth at 20 uM after 1 to 8 hrs. The method in brief:
as §3

The test system of test [10] is Plasmodium falciparum. As to the kind of experiment: Antigametocyte activity against drug-resistant Plasmodium falciparum Dd2 trophozoites assessed as inhibition of parasite growth at 20 uM after 1 to 8 hrs. The essentials: as §3
For test [11], the system named is Plasmodium falciparum. As to the kind of experiment: Antigametocyte activity against ring stage Plasmodium falciparum D10 assessed as inhibition of parasite growth at 40 uM after 1 to 8 hrs. The method in brief: as §2
In test [12] the test system is Plasmodium falciparum. Briefly: Antigametocyte activity against Plasmodium falciparum D10 trophozoites assessed as inhibition of parasite growth at 40 uM after 1 to 8 hrs. The essentials: as §2
The test system of test [13] is Plasmodium falciparum. Briefly: Antigametocyte activity against ring stage Plasmodium falciparum D10 assessed as inhibition of parasite growth at 150 uM after 1 to 8 hrs. The essentials: as §2
The test system of test [14] is Plasmodium falciparum. Briefly: Antigametocyte activity against drug-resistant Plasmodium falciparum Dd2 trophozoites assessed as inhibition of parasite growth at 40 uM after 1 to 8 hrs. The method in brief:
as §3

Test [15] deals with Plasmodium falciparum. As to the kind of experiment: Antigametocyte activity against drug-resistant Plasmodium falciparum Dd2 schizonts assessed as inhibition of parasite growth at 40 uM after 1 to 8 hrs. The method in brief:
as §3

The subject of test [16] is Plasmodium falciparum. As to the kind of experiment: Antigametocyte activity against drug-resistant ring stage Plasmodium falciparum Dd2 assessed as inhibition of parasite growth at 40 uM after 1 to 8 hrs. The essentials: as §3
Test [17] has as its system Plasmodium falciparum. As to the kind of experiment: Antigametocyte activity against Plasmodium falciparum D10 schizonts assessed as inhibition of parasite growth at 40 uM after 1 to 8 hrs. The method in brief: as §2
In test [18] the test system is Plasmodium falciparum. As to the kind of experiment: Antigametocyte activity against drug-resistant ring stage Plasmodium falciparum Dd2 […] assessed as inhibition of parasite growth at 50 nM after 1 to 8 hrs. The essentials: as §3
For test [19], the system named is Plasmodium falciparum. Briefly: Antigametocyte activity against ring stage Plasmodium falciparum D10 assessed as inhibition of parasite growth at 50 nM after 1 to 8 hrs. The method in brief: as §2
The test system of test [20] is Plasmodium falciparum. Briefly: Antigametocyte activity against drug-resistant Plasmodium falciparum Dd2 schizonts assessed as inhibition of parasite growth at 50 nM after 1 to 8 hrs. The essentials:
as §3

Test [21] deals with Plasmodium falciparum. Briefly: Antigametocyte activity against Plasmodium falciparum D10 schizonts assessed as inhibition of parasite growth at 50 nM after 1 to 8 hrs. The essentials:
as §2

Test [22] has as its system Plasmodium falciparum. Briefly: Antigametocyte activity against drug-resistant Plasmodium falciparum Dd2 trophozoites assessed as inhibition of parasite growth at 50 nM after 1 to 8 hrs. The essentials: as §3
For test [23], the system named is Plasmodium falciparum. Briefly: Antigametocyte activity against Plasmodium falciparum D10 trophozoites assessed as inhibition of parasite growth at 50 nM after 1 to 8 hrs. The method in brief:
as §2

Test [24] concerns Plasmodium falciparum. Briefly: Antigametocyte activity against drug-resistant Plasmodium falciparum Dd2 schizonts assessed as inhibition of parasite growth at 150 uM after 1 to 8 hrs. The method in brief: as §3
The subject of test [25] is Plasmodium falciparum. As to the kind of experiment: Antigametocyte activity against Plasmodium falciparum D10 trophozoites assessed as inhibition of parasite growth at 150 uM after 1 to 8 hrs. The method in brief: as §2
Test [26] concerns Plasmodium falciparum. As to the kind of experiment: Antigametocyte activity against drug-resistant ring stage Plasmodium falciparum Dd2 assessed as inhibition of parasite growth at 150 uM after 1 to 8 hrs. The essentials: as §3
In test [27] the test system is Plasmodium falciparum. Briefly: Antigametocyte activity against Plasmodium falciparum harboring GFP-tagged Pfs16 protein assessed as inhibition of [3H]hypoxanthine incorporation after 40 hrs.
The subject of test [28] is Plasmodium falciparum. As to the kind of experiment: Antigametocyte activity against Plasmodium falciparum D10 schizonts assessed as inhibition of parasite growth at 150 uM after 1 to 8 hrs. The method in brief: as §2
Test [29] has as its system Plasmodium falciparum. As to the kind of experiment: Antigametocyte activity against drug-resistant Plasmodium falciparum Dd2 trophozoites assessed as inhibition of parasite growth at 150 uM after 1 to 8 hrs. The essentials: as §3
For test [30], the system named is Plasmodium falciparum. Briefly: Antimicrobial activity against chloroquine-resistant Plasmodium falciparum Dd2 after 48 hrs. As to conditions: Dd2, 48 h. The method in brief:
as §1

As a reminder, the EC50 is the concentration that produces a half-maximal response. The low end stands for an effect from little substance, the high end for a need for much substance.

Activity calls are given as the source filed them. The rule behind the calls is not given here.

Turning to `CC(C)c1nc(CN(C)C(=O)N[C@H](C(=O)N[C@@H](Cc2ccccc2)C[C@H](O)[C@H](Cc2ccccc2)NC(=O)OCc2cncs2)C(C)C)cs1` [RITONAVIR], the EC50 was determined as 5000 nM in the test on Plasmodium falciparum [1], 3000 nM in the test on Plasmodium falciparum [3] and 3000 nM in the test on Plasmodium falciparum [4]. Besides, the inhibition entry with Plasmodium falciparum [2] was “Dose-dependent effect”.
As for `Cc1cccc(C)c1OCC(=O)N[C@@H](Cc1ccccc1)[C@@H](O)C[C@H](Cc1ccccc1)NC(=O)[C@H](C(C)C)N1CCCNC1=O` [LOPINAVIR], the inhibition result in the test on Plasmodium falciparum [5], in the test on Plasmodium falciparum [6], in the test on Plasmodium falciparum [9] and in the test on Plasmodium falciparum [10] was “Active” in each case. Further, the 50% effective concentration (EC50) in the test on Plasmodium falciparum [1] worked out at 3000 nM; in the test on Plasmodium falciparum [3] it was 2000 nM; in the test with Plasmodium falciparum [4] it was 2000 nM. The inhibition entry in the test on Plasmodium falciparum [7] and with Plasmodium falciparum [8] was “inactive” each time. For the same compound, the inhibition entry in the test with Plasmodium falciparum [2] was “Dose-dependent effect”.
As for `CC(C)(C)NC(=O)[C@@H]1C[C@@H]2CCCC[C@@H]2CN1C[C@@H](O)[C@H](Cc1ccccc1)NC(=O)[C@H](CC(N)=O)NC(=O)c1ccc2ccccc2n1`, the inhibition entry in the test on Plasmodium falciparum [11], in the test with Plasmodium falciparum [16] and in the test with Plasmodium falciparum [17] was “inactive” in each case. In addition, the inhibition result with Plasmodium falciparum [12], in the test on Plasmodium falciparum [13], with Plasmodium falciparum [14] and in the test on Plasmodium falciparum [15] was “Active” throughout. For the same compound, the EC50 in the test with Plasmodium falciparum [1] amounted to 5000 nM; in the test with Plasmodium falciparum [3], 3000 nM; in the test on Plasmodium falciparum [4] it was 3000 nM. Also, in the test on Plasmodium falciparum [2], the inhibition result is “Dose-dependent effect”.
Take `CCN(CC)CCCC(C)Nc1ccnc2cc(Cl)ccc12` (configuration not stated) [CHLOROQUINE]: the inhibition result in the test with Plasmodium falciparum [18] and with Plasmodium falciparum [19] was “inactive” in each case. Also, the results for the EC50 in the test with Plasmodium falciparum [1], in the test on Plasmodium falciparum [3] and in the test on Plasmodium falciparum [4] were 23 nM, 25 nM and 23 nM, respectively. Besides, the inhibition result in the test on Plasmodium falciparum [20], in the test with Plasmodium falciparum [21], in the test with Plasmodium falciparum [22] and in the test on Plasmodium falciparum [23] was “Active” in each case.
Take `CCC[C@@]1(CCc2ccccc2)CC(O)=C([C@H](CC)c2cccc(NS(=O)(=O)c3ccc(C(F)(F)F)cn3)c2)C(=O)O1`: the EC50 in the test with Plasmodium falciparum [1] was determined as 18000 nM; with Plasmodium falciparum [3] it was 20000 nM; in the test with Plasmodium falciparum [4], 12000 nM; with Plasmodium falciparum [30], 21000 nM. The inhibition result with Plasmodium falciparum [13] and in the test with Plasmodium falciparum [26] was “inactive” each time. In addition, the inhibition entry in the test on Plasmodium falciparum [24], in the test on Plasmodium falciparum [25], with Plasmodium falciparum [27], with Plasmodium falciparum [28] and in the test on Plasmodium falciparum [29] was “Active” throughout. Moreover, the inhibition entry with Plasmodium falciparum [2] was “Dose-dependent effect”.
For `CC(C)CN(C[C@@H](O)[C@H](Cc1ccccc1)NC(=O)O[C@H]1CO[C@H]2OCC[C@H]21)S(=O)(=O)c1ccc(N)cc1`, in the test on Plasmodium falciparum [30], it took 70000 nM to reach a half-maximal effect (EC50).
